Source: ChEMBL document CHEMBL4033710, “Synthesis and biological evaluation of kresoxim-methyl analogues as novel inhibitors of hypoxia-inducible factor (HIF)-1 accumulation in cancer cells” (Bioorg Med Chem Lett, 2017)
Calls of active or inactive are those of the source. The rule behind the calls is not given here.

Tests used:
Type in all cases: functional, cell-based
HCT-116 [1] = test: Cytotoxicity against human HCT116 cells after 72 hrs by methylene blue staining based assay; conditions: HCT-116, 72 h
How it was run: (§1)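 HCT116 cells exposed to each analogue for 72 h. Viability read out by methylene blue staining.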

HCT-116 [2] = test: Inhibition of hypoxia-induced HIF1-alpha accumulation in human HCT116 cells after 6 hrs by immunoblot analysis
How it was run: (§2)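 HCT116 cells incubated under hypoxia for 6 h with each compound. HIF-1α protein was detected by immunoblot with specific antibodies, using β-tubulin as loading reference.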

HCT-116 [3] = test: Increase in intracellular oxygen content in human HCT116 cells at 5 uM after 6 hrs under hypoxic-condition by mono azo rhodamine/Nuclear-ID Red DNA staining based fluorescence assay
How it was run: (§3)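 HCT116 cells treated with compound for 6 h under hypoxia and loaded with the hypoxia-sensitive probe mono azo rhodamine (MAR). MAR fluoresces when its azo group is reduced in hypoxia. Nuclei were counterstained with NUCLEAR-ID Red. The value is the MAR/NUCLEAR-ID fluorescence intensity ratio, compared against a hypoxia control by significance testing.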

HCT-116 [4] = test: Cytotoxicity against human HCT116 cells at 0.625 to 10 uM after 72 hrs under hypoxic condition by methylene blue staining based assay
HCT-116 [5] = test: Increase in intracellular oxygen content in human HCT116 cells after 6 hrs under hypoxic-condition by mono azo rhodamine/ Nuclear-ID Red DNA staining based fluorescence assay; how it was run: as §3
HCT-116 [6] = test: Cytotoxicity against human HCT116 cells at 0.625 to 10 uM after 72 hrs by methylene blue staining based assay; how it was run: as §1
HCT-116 [7] = test: Inhibition of hypoxia-induced HIF1-alpha accumulation in human HCT116 cells at 5 uM after 6 hrs by immunoblot analysis; how it was run: as §2

SMILES | IC50 (HCT-116 [1]) | inhibition (HCT-116 [2]) | Activity (HCT-116 [3]) | Activity (HCT-116 [4]) | further results
CO/N=C(/C(=O)OC)c1ccccc1COc1cccc(OCc2cc(C(F)(F)F)cc(C(F)(F)F)c2)c1 | 1360 nM | Dose-dependent effect | Active | Active | –
CO/N=C(\C)c1cccc(OCc2ccccc2/C(=N\OC)C(=O)OC)c1 | – | – | Active | – | –
CO/N=C/c1ccc(OC)c(OCc2ccccc2/C(=N\OC)C(=O)OC)c1 | – | – | Active | – | –
CO/N=C(/C(=O)OC)c1ccccc1COc1cccc(OCc2ccc(Cl)cc2)c1 | 1620 nM | Dose-dependent effect | – | Active | Activity (HCT-116 [5]): Dose-dependent effect
CO/N=C(/C(=O)OC)c1ccccc1COc1cccc(OCC#N)c1 | – | – | inactive | inactive | Activity (HCT-116 [6]): inactive; inhibition (HCT-116 [7]): inactive
CO/N=C(/C(=O)OC)c1ccccc1COc1cccc(O)c1 | – | – | Active | – | –
C=Cc1ccc(COc2cccc(OCc3ccccc3/C(=N\OC)C(=O)OC)c2)cc1 | 1260 nM | Dose-dependent effect | Active | Active | –
CO/N=C/c1cccc(OCc2ccccc2/C(=N\OC)C(=O)OC)c1 | – | – | Active | – | –
CO/N=C(/C(=O)OC)c1ccccc1COc1cccc(OCc2ccccc2)c1 | – | – | Active | – | –
